From ChEMBL document CHEMBL1157855, “Synthesis and biological activity of n-butylphthalide derivatives” (Eur J Med Chem, 2010)

Assays:
[1] = Toxicity in ip dosed mouse; type: organism-based; conditions: in vivo
Summary of the method: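 Acute toxicity test in mice with test article given by intraperitoneal injection; read-out was the LD50 (mg/kg).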

Aorta [2] = assay: Vasorelaxant activity in rat thoracic aorta assessed as inhibition of norepinephrine-induced contractions Ca2+-free medium; type: functional, tissue-based
Aorta [3] = assay: Vasorelaxant activity in rat thoracic aorta assessed as relaxation of resting tension

SMILES | LD50 [1] [mg/kg] | IC50 (Aorta [2]) [µM] | Activity (Aorta [3]) | inhibition (Aorta [2])
CCCCC1OC(=O)c2ccccc21 (stereo not drawn) [RAC-3-N-BUTYLPHTHALIDE] | 751 | 130 | – | –
CCCCC1OC(=O)c2ccc(Br)cc21 (stereo not given) | – | – | Dose-dependent effect | –
CCCCC1OC(=O)c2ccc(Cl)cc21 (stereo not given) | – | – | Dose-dependent effect | –
CCCCC1OC(=O)c2cc(Br)ccc21 (stereo not given) | > 1000 | 107 | – | Dose-dependent effect
CCCCC1OC(=O)c2cc(F)ccc21 (stereo not given) | 593 | 132 | – | Dose-dependent effect
